PKA-R2B activ: activators of human PKA-R2B complex; 340,000 compounds, 0.079% hits; P22694+P31323; PKA-R2B holoenzyme dissociation, Cy5-IP20 fluorescence polarization; R2B truncated from residue 108, S112A mutant; 0% DMSO only, 100% 113 µM cGMP; AID 504700; activation, % at 11.4 µM;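 active = activation above a cutoff set at the mean over all compounds plus 3 SD, cut at about 18% in these data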;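 also: higher means more holoenzyme dissociation and a rise in polarization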
Target sequence (P31323 whole entry, looked up, other chains not shown, the tested form may be a part): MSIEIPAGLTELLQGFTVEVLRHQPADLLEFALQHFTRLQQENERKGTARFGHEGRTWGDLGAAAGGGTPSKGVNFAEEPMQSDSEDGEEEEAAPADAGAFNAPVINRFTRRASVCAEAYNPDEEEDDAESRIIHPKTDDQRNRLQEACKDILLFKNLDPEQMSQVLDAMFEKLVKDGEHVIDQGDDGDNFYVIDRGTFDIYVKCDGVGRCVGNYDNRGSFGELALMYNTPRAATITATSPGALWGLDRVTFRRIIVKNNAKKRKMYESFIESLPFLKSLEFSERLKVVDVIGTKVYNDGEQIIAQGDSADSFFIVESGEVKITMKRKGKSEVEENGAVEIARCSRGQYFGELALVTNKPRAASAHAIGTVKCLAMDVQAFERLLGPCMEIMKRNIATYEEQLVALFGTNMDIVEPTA
Tn6 DDE FP: inhibitors of Tn6 peptide binding to human fibrin DD(E); 370,000 compounds, 0.21% hits; inhibition, % at 8.3 µM; Fibrin DD(E) TRITC-Tn6 fluorescence polarization displacement; P02675;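 active = inhibition above a per-campaign cutoff: mean of compounds within control limits plus 3 SD, cut at about 15% in these data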
PKA-R1A act: activates the PKA-R1A holoenzyme complex; 340,000 compounds, 0.083% hits; PKA-R1A dissociation, Cy5-IP20 fluorescence polarization; scaled: DMSO 0%, 113 µM cGMP 100%; activation, % at 11.4 µM; P00514+P68181;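 active = percent activation above the mean of all tested compounds plus 3 SD, cut at about 19% in these data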;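 also: higher means more PKAc released from R1A so a rise in polarization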
Neddyl block: cullin neddylation inhibition; TR-FRET cullin neddylation, biochemical; P61081+Q13564; AID 651699; inhibition, % at 25 µM; 360,000 compounds, 0.58% hits; in the data active = inhibition above about 36%
DDE Tn7 FP inh: disrupts Tn7 cyclic peptide binding to fibrin D-Dimer-E complex; P02675; FP displacement of FITC-Tn7 peptide from fibrin DD(E); 0% = median of compound wells per plate; inhibition, % at 8.3 µM; 370,000 compounds, 0.13% hits; AID 720508;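 active = inhibition above the mean of compounds falling within the control limits plus 3 SD of them, cut at about 14% in these data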
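Measure: % inhibition scaled between sample-field median and high-control FP; Test system: human fibrin DD(E); Quantity: 2 µM final DD(E) protein; Doses: one dose, 8.3 µM nominal; Schedule: compound with protein 10 min, then 3 h after probe, room temperature; Detection: fluorescence polarization; Medium: Tris buffer with calcium and detergent, pH 7.8.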
Neddyl inh conf: cullin neddylation inhibition, confirmation; shares compounds with Neddyl block; calls only at 25 µM; AID 652217; TR-FRET cullin neddylation biochemical assay; 1,800 compounds, 13% hits; in the data active = inhibition above about 40%;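 also: neddylation substrate is the cullin 1 ring ligase complex with SKP2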
Hits are given with their value; . = inactive; / = no result given; + = active, no number. In the library only some 1% were active in any assay of this set; here they are far more common.

SMILES | PKA-R2B activ | Tn6 DDE FP | PKA-R1A act | Neddyl block | DDE Tn7 FP inh | Neddyl inh conf
O=C(NC(=S)NNC(=O)c1cnccn1)c1ccc(Cl)cc1 | . | . | . | 55 | . | /
O=C(O)c1cccc(Nc2nc3ccccc3nc2NS(=O)(=O)c2ccc(F)cc2)c1 | . | . | . | . | . | /
Cc1c(C(C)NC(=O)c2cc(COc3cccc4cnccc34)on2)cnn1C (stereo unspecified) | . | . | . | 55.5 | . | +
COc1ccc(-c2cc3nc(NCCN4CCCC4)n(C)c(=O)c3s2)cc1OC | / | . | / | 49.5 | . | +
CN=Cc1c(NC)nc2c(C)cccn2c1=O | . | . | . | 42.8 | . | +
COc1ccc(CN2C[C@H](COCc3ccccc3)Oc3cccc(Oc4ccc(C(C)C)cc4)c3S2(=O)=O)cc1 | / | . | / | / | . | /
c1ccc(C[n+]2cccc3c4ccccc4ccc32)cc1 | . | . | . | 59.9 | . | /
CSc1ccccc1NC(=S)N/N=C/c1cccn1Cc1ccc(F)cc1 | . | . | . | 46.6 | . | .
CCOc1cc(/C=C(/C#N)c2nc3ccccc3[nH]2)ccc1OCc1ccc(C(=O)O)o1 | . | . | . | 38 | . | .
CCOc1ccc(-n2c(COc3ccccc3)nnc2SCC(=O)Nc2ccc3c(c2)OCCO3)cc1 | / | . | / | / | . | /
CC(C)Nc1ncnc2c1ncn2[C@H]1CN(Cc2ccco2)C[C@@H](CO)O1 | / | . | / | . | . | /
Cc1nc(C(=O)N/N=C/c2[nH]ncc2Br)cs1 | . | . | . | 42 | . | .
Nc1nnc(N)c2ccccc12 | . | . | . | 39.5 | . | .
COc1cccc(-c2ccc(C#N)c(=O)[nH]2)c1 | . | . | . | 59 | . | /
CCN(CC)C(=O)c1ccc2nc(-c3ccccc3)c(-c3ccccc3)nc2c1 | . | . | . | 44 | . | .
O=C(NCC1CCN(C(=O)C(=O)c2cc3ccccc3o2)CC1)c1ccc2c(c1)OCC2 | / | . | / | / | . | /
CN(C)[C@H]1CCN(c2ccc3c(c2)OCCCN(C2CC2)S3(=O)=O)C1 | / | . | / | / | . | /
c1ccc(-n2ncc3c(NCc4ccccn4)ncnc32)cc1 | . | / | . | . | / | /
COc1ccc(/C=C2/SC(=S)N(c3ccc(S(=O)(=O)Nc4nccs4)cc3)C2=O)cc1 | . | . | . | 80 | . | /
CC(C)(C)OC(=O)N1CCC(N[C@@H](Cc2ccccc2)C(=O)NCC(c2ccccc2)c2ccccc2)(C(=O)NC2CCCCC2)CC1 | / | . | / | / | . | /
CSc1ccc(/C=N/n2nnnc2N)cc1 | . | . | . | 44 | . | +
COc1ccc(C2C(C(=O)c3cccs3)=C(O)C(=O)N2c2cccc(C)n2)cc1 (stereo unspecified) | . | . | . | . | . | /
COCCN(C(=O)COC(=O)c1cc2ccccc2cc1OC)c1c(N)n(Cc2ccccc2)c(=O)[nH]c1=O | . | . | . | 52 | . | +
COc1ccccc1-c1cc2nc(C)c(CCC(=O)NC(C)CCc3ccco3)c(C)n2n1 (stereo unspecified) | . | . | . | 51 | . | /
CCCc1c(C)c(C#N)c2nc3ccccc3n2c1NCCCN1CCOCC1 | . | . | . | 46.0 | . | .
SMILES | PKA-R2B activ | Tn6 DDE FP | PKA-R1A act | Neddyl block | DDE Tn7 FP inh | Neddyl inh conf
COc1ccc2[nH]c3c(c2c1)CCN[C@]31C(=O)Nc2ccccc21 | / | . | / | / | . | /
COc1ccccc1CNC1CCC12CCC(c1ccccc1)CC2 (stereo unspecified) | / | . | / | / | . | /
C=CCn1c(Cc2cccs2)nnc1SCC(=O)Nc1cccc2ccccc12 | / | . | / | / | . | /
O=C(Cc1c[nH]c2ccccc12)Nc1ccc(Nc2cccnc2)c(-c2ccc(Cl)c(Cl)c2)c1 | / | . | / | / | . | /
COc1ccc(N2CCc3c(C)nc4c(OC)cc(OC)cc4c32)c(OC)c1 | . | . | . | 41 | . | .
COc1cc2oc(-c3ccc(O)cc3)cc(=O)c2c(OC)c1O | . | . | . | 40.0 | . | .
CN(C(=O)COC(=O)c1ccc(-c2ccc(O)cc2)cc1)C1CCS(=O)(=O)C1 (stereo unspecified) | . | . | . | 38.5 | . | .
CC(C)N(c1cc(=O)nc2ccccn12)C(C)C | / | . | / | / | . | /
COc1cccc(/C=N/NC(=O)c2ccc(CN3c4cccc5cccc(c45)S3(=O)=O)cc2)c1 | . | . | . | / | . | /
O=C(N/N=C/c1ccc([N+](=O)[O-])cc1)c1[nH]ncc1Br | . | . | . | . | . | /
Cc1onc(-c2ccccc2)c1C(=O)Nc1ccncc1 | . | . | . | . | . | /
Cc1onc(-c2ccc(Cl)cc2)c1-c1ccn(S(=O)(=O)c2cccc(Cl)c2)n1 | / | . | / | / | . | /
CC(C)(C)c1ccc(NC(=O)CSc2n[nH]c(=O)n2C2CC2)cc1 | . | . | . | . | . | /
COc1cccc(/C=N/NC(=O)c2cc3c(OC)c(OC)ccc3[nH]2)c1OC | . | . | . | . | . | /
O[C@H](COc1cccc(F)c1)CN1CCC(C(O)(c2ccccc2)c2ccccc2)CC1 | / | . | / | / | . | /
Cc1ccc(C(=O)C2CCN(CC(=O)NC(C)C)CC2)cc1 | / | . | / | / | . | /
O=C(CSc1nc2ccccc2o1)NN=C/C=C/c1ccccc1 | / | . | / | / | . | /
CCOc1ccc2oc(C(=O)NCC(c3ccco3)N(C)C)c(C)c2c1 (stereo unspecified) | . | . | . | 47.3 | . | /
COc1ccc(S(=O)(=O)NC2CC2)cc1-n1cnnn1 | / | . | / | . | . | /
COC(=O)[C@H]1C[C@@]2(Oc3ccc(Br)cc3)c3ccccc3N(C(=O)OC(C)(C)C)[C@H]2N1C(=O)OC(C)(C)C | / | . | / | / | . | /
COc1ccc(Nc2nc(C)nc3c2oc2ccccc23)cc1 | . | . | . | / | . | /
S=C(Nc1ccc2nc(-c3ccccn3)c(-c3ccccn3)nc2c1)N1CCCCC1 | . | / | . | 42 | / | /
Cc1cc(Nc2cc(C(=O)O)ccc2C)n2ncnc2n1 | . | . | . | . | . | /
Cc1ccccc1N(C)C(=O)Cn1nnc(-c2ccccc2F)n1 | / | . | / | / | . | /
CCCCC[n+]1ccn(-c2nc3ccccc3nc2[N-]S(=O)(=O)c2ccc(C)cc2)c1 | . | . | . | 43.0 | . | .
Cc1cc(=O)oc2cc(OCC(=O)NC3(C#N)CCCCC3)c(Cl)cc12 | . | . | . | 40 | . | .
Cc1ccc(S(=O)(=O)[N-]c2nc3ccccc3nc2-n2cc[n+](Cc3ccccc3)c2)cc1 | . | . | . | / | . | /
